PMC8994735 (Targeted Oncology, 2021)
“Also recorded” adds a separate entry of the source. Like-named read-outs stand apart in the source and are kept apart here.

Assays:
[1] = system: advanced nonhematologic malignancies; assay: Antitumor activity: disease response by RECIST v1.1; type: in vivo, human
Outline: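 Oral dosing once daily (2, 3 or 4 mg) or once weekly (20 or 30 mg) in 28-day cycles. Treatment lasted up to 12 months or until progression, unacceptable toxicity or consent withdrawal. Response was assessed by RECIST v1.1 in the safety analysis set (patients receiving ≥ 1 dose). Analysis was descriptive, with no formal hypothesis testing.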

[2] = system: patients from the United States / Western patients; settings: cited from earlier work
[3] = Plasma pharmacokinetics; type: in vivo, human; settings: for AUC / Cmax / half-life / Tmax: human, oral; for Cmax: Mean Cmax

CC(C)n1nc(-c2ccc3oc(N)nc3c2)c2c(N)ncnc21 [sapanisertib]
Best overall response of progressive disease ([1]; QD arm): 45%
Clinical benefit rate (CR, PR, or SD of any duration) ([1]; QD arm): 45%
Discontinuation due to progressive disease ([1]; QD arm): 64%
Best overall response of progressive disease ([1]; QW arm): 33%
Clinical benefit rate (CR, PR, or SD of any duration) ([1]; QW arm): 67%
Discontinuation due to progressive disease ([1]; QW arm): 67%
Patients with stable disease for ≥ 6 months ([1]; all cohorts): Three
Complete response (CR) or partial response (PR) ([1]; either treatment arm): No patients
Anti-tumor effect ([1]; heavily pretreated patients, across dosing schedules): Moderate anti-tumor effects and a favorable safety profile were observed with sapanisertib in this heavily pretreated patient population
Incidence of stomatitis ([2]; 20 or 30 mg QW): 10%
Incidence of stomatitis ([2]; sapanisertib 2–7 mg QD): 35%
Incidence of stomatitis ([2]; sapanisertib 3 or 4 mg QD): 18%
Incidence of stomatitis ([2]; sapanisertib 7–40 mg QW): 30%
Accumulation in plasma ([3]; QD or QW, any dose level): did not accumulate in plasma to any appreciable extent
Dose dependence of plasma exposure (AUC and Cmax) ([3]; across all doses): increased linearly across all doses; also recorded: generally linear, dose-dependent
Time at which peak plasma concentrations were achieved post-dose ([3]; cycle 1 day 1, single dose, both QD and QW arm): 0.5 to 2.0 h
Geometric mean accumulation ratio of AUC168 ([3]; cycle 1 day 15, 20 mg QW): 1.14
Geometric mean accumulation ratio of Cmax ([3]; cycle 1 day 15, 20 mg QW): 0.72
Geometric mean accumulation ratio of AUC168 ([3]; cycle 1 day 15, 30 mg QW): 1.47
Geometric mean accumulation ratio of Cmax ([3]; cycle 1 day 15, 30 mg QW): 1.36
Time at which peak plasma concentrations were achieved post-dose ([3]; cycle 1 day 15, QD arm): 0.5 to 3.0 h
Time at which peak plasma concentrations were achieved post-dose ([3]; cycle 1 day 15, QW arm): 0.5 to 4.1 h
Geometric mean accumulation ratio of Cmax ([3]; cycle 1 day 15, across all QD dose levels): 0.93–1.30
AUC ([3]; plasma, Mean AUC24, cycle 1 day 15, QD dosing): 237 to 366 ng·h/mL
AUC ([3]; plasma, Mean AUC from 0–24 h (AUC24), cycle 1 day 1, across QD doses): 138 to 315 ng·h/mL
Cmax ([3]; plasma, cycle 1 day 1, across all QD doses): 23.9 to 56.9 ng/mL
Cmax ([3]; plasma, cycle 1 day 15, across all QD doses): 33.4 to 57.2 ng/mL
half-life ([3]; plasma, Mean plasma elimination half-life, cycle 1 day 1, across all QD doses): 6 to 6.8 h
half-life ([3]; plasma, Mean plasma elimination half-life, cycle 1 day 15, across all QD doses): 5.24 to 9.2 h
Tmax ([3]; plasma, Median Tmax, cycle 1 day 1, across all QD doses): 0.5 to 1 h
Tmax ([3]; plasma, Median Tmax, cycle 1 day 15, across all QD doses): 1 to 1.5 h
half-life ([3]; plasma, T1/2, overall, as summarised in the abstract): 5.9 to 7.6 h
Tmax ([3]; plasma, Tmax, across all doses in both arms): 0.5 to 2.6 h
Cmax, mean (sd) ([3]; plasma, cycle 1 day 15, QW dose escalation 20 mg, n 3): 207.5 ng/mL
